Assay: Selectivity coefficient as ratio of Kcat/Km for MAO-A and Kcat/Km for MAO-B
Method in brief: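 Selectivity coefficient: MAO-A kcat/KM divided by MAO-B kcat/KM. Each value came from spectrophotometric initial-rate kinetics at 100–2000 μM substrate in 100 mM sodium phosphate pH 7.4, with 0.16 μM MAO-A or 0.08 μM MAO-B, and double-reciprocal plot analysis.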

Structure (SMILES)	Selectivity coefficient
CN1CC=C(Oc2ccc(Cl)cc2)CC1	2.15
Cc1cccc(OC2=CCN(C)CC2)c1	1.16
COc1cccc(OC2=CCN(C)CC2)c1	3.88
CN1CC=C(Oc2ccc([N+](=O)[O-])cc2)CC1	2.53
CN1CC=C(Oc2ccccc2-c2ccccc2)CC1	4.35
CN1CC=C(Oc2cccc([N+](=O)[O-])c2)CC1	1.21
CN1CC=C(Oc2cccc(Cl)c2)CC1	5.99
CN1CC=C(Oc2ccc(-c3ccccc3)cc2)CC1	4.71
CN1CC=C(c2ccccc2)CC1	0.03
Cc1ccc(OC2=CCN(C)CC2)cc1	0.3
CN1CC=C(Oc2cccc(-c3ccccc3)c2)CC1	8.74
COc1ccc(OC2=CCN(C)CC2)cc1	2.08

The next lines start with the values.

Selectivity coefficient	Structure (SMILES)
0.08	CN1CC=C(Cc2ccccc2)CC1
1.01	COc1ccccc1OC1=CCN(C)CC1
0.57	CN1CC=C(Oc2ccccc2)CC1
1.4	Cc1ccccc1OC1=CCN(C)CC1
2.99	CN1CC=C(Oc2ccccc2Cl)CC1
1.7	CN1CC=C(Oc2ccccc2[N+](=O)[O-])CC1

Source: ChEMBL document CHEMBL1128681, “Studies on the monoamine oxidase (MAO)-catalyzed oxidation of phenyl-substituted 1-methyl-4-phenoxy-1,2,3,6-tetrahydropyridine derivatives: factors contributing to MAO-A and MAO-B selectivity” (J Med Chem, 1995)
